# Laboratory results published in paper PMC3632105 (Nucleic Acids Research, 2013).
# Several values for one entry are separate records, joined by “and”; a condition that tells them apart may be missing. Identical values can stand only once.
# B1: DnaG-C: amino acid residues 434–581 of DnaG, C-terminal helicase-binding domain (protein, UniProt P0ABS5 434-581, looked up, fragment)
# chain: AAESGVSRPVPQLKRTTMRILIGLLVQNPELATLVPPLENLDENKLPGLGLFRELVNTCLSQPGLTTGQLLEHYRGTNNAATLEKLSMWDDIADKNIAEQTFTDSLNHMFDSLLELRQEELIARERTHGLSNEERLELWTLNQELAKK
# modifications: helicase-binding domain
# B2: DnaG-N: amino acid residues 1–433 of DnaG (protein, UniProt P0ABS5 1-433, looked up, fragment)
# chain: MAGRIPRVFINDLLARTDIVDLIDARVKLKKQGKNFHACCPFHNEKTPSFTVNGEKQFYHCFGCGAHGNAIDFLMNYDKLEFVETVEELAAMHNLEVPFEAGSGPSQIERHQRQTLYQLMDGLNTFYQQSLQQPVATSARQYLEKRGLSHEVIARFAIGFAPPGWDNVLKRFGGNPENRQSLIDAGMLVTNDQGRSYDRFRERVMFPIRDKRGRVIGFGGRVLGNDTPKYLNSPETDIFHKGRQLYGLYEAQQDNAEPNRLLVVEGYMDVVALAQYGINYAVASLGTSTTADHIQLLFRATNNVICCYDGDRAGRDAAWRALETALPYMTDGRQLRFMFLPDGEDPDTLVRKEGKEAFEARMEQAMPLSAFLFNSLMPQVDLSTPDGRARLSTLALPLISQVPGETLRIYLRQELGNKLGILDDSQLERLMPK
# Assays:
# [1] = Sedimentation coefficient of the free proteins; assay type: physicochemical; details: low salt buffer: 5 mM potassium phosphate, pH 7.4, 5 mM NaCl, 8% (w/v) glycerol, 0.5 mM DTT; 20°C, 50 000 rpm
# How it was run: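 Sedimentation velocity in double-sector cells, recording 280 nm absorbance versus radial position. Samples were full-length DnaG, DnaG-N (residues 1–433), DnaG-C (434–581) and E. coli SSB. Concentrations came from 280 nm extinction coefficients. Data were evaluated as c(s) distributions in SEDFIT.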
# [2] = test system: DnaG-C; assay: NMR titration; assay type: binding, Escherichia coli; details: 300 µM 15N-DnaG-C titrated with SSB-Carb, 295 K, 600 MHz
# How it was run: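 15N-DnaG-C in 5 mM potassium phosphate pH 7.4, 5 mM NaCl, 2 mM DTT, 10% D2O. Peptide was added from a 30 mM DMSO stock to final 0, 0.1, 0.3, 0.6 and 1 mM. SOFAST-HMQC spectra used 16 scans. Shift = sqrt[Δδ(1H)² + (Δδ(15N)/10)²], comparing no peptide with 1 mM.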
# [3] = test system: DnaG-C; assay: Isothermal titration calorimetry of DnaG-C with SSB-Carb peptide; assay type: binding, Escherichia coli; details: for binding (association) constant KA by ITC: model of n identical independent sites
# [4] = test system: SSB; details: low salt conditions; cited from earlier work
# [5] = 150 mM NaCl, 5 mM potassium phosphate, pH 7.4, 8% (w/v) glycerol, 25°C, SSB-Carb on DnaG-C
molecule,measurement,setting,value
DnaG: full-length E. coli DnaG primase,"sedimentation coefficient, free protein",[1],3.4 S
EcoSSB: Escherichia coli single-stranded DNA-binding protein; concentrations given in tetramers,"sedimentation coefficient, free protein",[1],3.9 S
WMDFDDDIPF [SSB-Carb],chemical shift change of W522 side chain of DnaG-C (in words),[2],not only the chemical shifts of tryptophan 522 backbone change upon addition of SSB-Carb peptide but also those of the side chain
same,chemical shift change of W522 side chain of DnaG-C (in words),[2]; listed as peptide,strong changes in chemical shift on peptide binding
same,binding (association) constant KA by ITC,"[3]; 5 mM NaCl, 5 mM potassium phosphate, pH 7.4, 8% (w/v) glycerol, 25°C, 1.04 mM SSB-Carb titrated into 46 µM DnaG-C",240000 M⁻¹
same,binding enthalpy ΔH by ITC,"[3]; 5 mM NaCl, 5 mM potassium phosphate, pH 7.4, 8% (w/v) glycerol, 25°C, SSB-Carb on DnaG-C",-12.4 kcal/mol
same,binding (association) constant KA by ITC,"[3]; 150 mM NaCl, 5 mM potassium phosphate, pH 7.4, 8% (w/v) glycerol, 25°C, 1.08 mM SSB-Carb titrated into 46 µM DnaG-C",74000 M⁻¹ and ~70000 M⁻¹
same,binding enthalpy ΔH by ITC,[3]; [5],-9.87 kcal/mol
same,binding stoichiometry n by ITC,[3]; [5],0.89
same,change of affinity on increase of salt concentration,"[3]; from 5 to 150 mM NaCl, DnaG-C/SSB-Carb interaction, ITC",decreases the affinity only by a factor of about three
χ: χ subunit of DNA polymerase III,increase in SSB-binding affinity in presence of ssDNA,[4],20 fold
B1,"sedimentation coefficient, free protein",[1],1.4 S
B2,"sedimentation coefficient, free protein",[1],2.9 S
